ChEMBL document CHEMBL1131343, “Nonpeptide cyclic cyanoguanidines as HIV-1 protease inhibitors: synthesis, structure-activity relationships, and X-ray crystal structure studies” (J Med Chem, 1998)

Columns and labels:
[1] = system: Human immunodeficiency virus 1; assay: The antiviral potency (IC90) was assessed by measuring their effect on the accumulation of viral RNA transcripts on HIV-1 RF infected MT-2 cells; format: functional; conditions: Human immunodeficiency virus 1, MT2
Procedure, shortened: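 HIV-1 RF infection of MT-2 cells; the read-out is viral RNA transcript accumulation measured 3 days after infection. IC90 is taken from this read-out.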

[2] = target: Human immunodeficiency virus type 1 protease (Human immunodeficiency virus 1, UniProt Q72874); assay: Binding affinity for HIV-1 protease enzyme was measured by using fluorescent peptide substrate

| Compound | IC90 [1] | Ki [2] |
| --- | --- | --- |
| N#CN=C1N(Cc2cccc(OCc3ccccc3)c2)[C@H](Cc2ccccc2)[C@H](O)[C@@H](O)[C@@H](Cc2ccccc2)N1Cc1cccc(OCc2ccccc2)c1 | > 67300 nM | 1370 nM |
| CC(C)CCN1C(=O)N(CCC(C)C)[C@H](Cc2ccccc2)[C@H](O)[C@@H](O)[C@H]1Cc1ccccc1 | 4300 nM |  |
| N#CN=C1N(Cc2ccc(O)cc2)[C@H](Cc2ccccc2)[C@H](O)[C@@H](O)[C@@H](Cc2ccccc2)N1Cc1ccc(O)cc1 | 250 nM | 2.6 nM |
| CCCCN1C(=NC#N)N(CCCC)[C@H](Cc2ccccc2)[C@H](O)[C@@H](O)[C@H]1Cc1ccccc1 | 2600 nM | 2.7 nM |
| N#CN=C1N(Cc2cccc(C#N)c2)[C@H](Cc2ccccc2)[C@H](O)[C@@H](O)[C@@H](Cc2ccccc2)N1Cc1cccc(C#N)c1 | 3100 nM | 27 nM |
| N#CN=C1N(Cc2ccc(N)cc2)[C@H](Cc2ccccc2)[C@H](O)[C@@H](O)[C@@H](Cc2ccccc2)N1Cc1ccc(N)cc1 | 2300 nM | 25 nM |
| O=C1N(Cc2ccc(OCc3ccccc3)cc2)[C@H](Cc2ccccc2)[C@H](O)[C@@H](O)[C@@H](Cc2ccccc2)N1Cc1ccc(OCc2ccccc2)cc1 | > 70000 nM | 542 nM |
| CC(C)=CCN1C(=O)N(CC=C(C)C)[C@H](Cc2ccccc2)[C@H](O)[C@@H](O)[C@H]1Cc1ccccc1 | 860 nM | 1.6 nM |
| N#CN=C1N(CC2CCCCC2)[C@H](Cc2ccccc2)[C@H](O)[C@@H](O)[C@@H](Cc2ccccc2)N1CC1CCCCC1 | 1100 nM | 5.7 nM |
| N#Cc1cccc(CN2C(=O)N(Cc3cccc(C#N)c3)[C@H](Cc3ccccc3)[C@H](O)[C@@H](O)[C@H]2Cc2ccccc2)c1 | 2200 nM |  |
| N#CN=C1N(Cc2cccc([N+](=O)[O-])c2)[C@H](Cc2ccccc2)[C@H](O)[C@@H](O)[C@@H](Cc2ccccc2)N1Cc1cccc([N+](=O)[O-])c1 | 17700 nM | 89 nM |
| N#CN=C1N(Cc2ccc(CO)cc2)[C@H](Cc2ccccc2)[C@H](O)[C@@H](O)[C@@H](Cc2ccccc2)N1Cc1ccc(CO)cc1 | 3200 nM | 11 nM |
| N#CN=C1N(CC2CCCC2)[C@H](Cc2ccccc2)[C@H](O)[C@@H](O)[C@@H](Cc2ccccc2)N1CC1CCCC1 | 350 nM | 1.5 nM |
| C=CCN1C(=NC#N)N(CC=C)[C@H](Cc2ccccc2)[C@H](O)[C@@H](O)[C@H]1Cc1ccccc1 | 51000 nM | 37 nM |
| N#CN=C1N(Cc2cccc(N)c2)[C@H](Cc2ccccc2)[C@H](O)[C@@H](O)[C@@H](Cc2ccccc2)N1Cc1cccc(N)c1 | 500 nM | 7.4 nM |
| N#CN=C1N(Cc2cccc(O)c2)[C@H](Cc2ccccc2)[C@H](O)[C@@H](O)[C@@H](Cc2ccccc2)N1Cc1cccc(O)c1 | 130 nM | 0.72 nM |
| Nc1ccc(CN2C(=O)N(Cc3ccc(N)cc3)[C@H](Cc3ccccc3)[C@H](O)[C@@H](O)[C@H]2Cc2ccccc2)cc1 | 110 nM | 1.1 nM |
| NC(=O)NC1=N[C@H](Cc2ccccc2)[C@H](O)[C@@H](O)[C@@H](Cc2ccccc2)N1 | > 142000 nM | > 12500 nM |
| CC(C)CCN1C(=NC#N)N(CCC(C)C)[C@H](Cc2ccccc2)[C@H](O)[C@@H](O)[C@H]1Cc1ccccc1 | 1100 nM | 3.8 nM |

| Compound | IC90 [1] | Ki [2] |
| --- | --- | --- |
| N#CN=C1N(Cc2ccc(C#N)cc2)[C@H](Cc2ccccc2)[C@H](O)[C@@H](O)[C@@H](Cc2ccccc2)N1Cc1ccc(C#N)cc1 | 7700 nM | 128 nM |
| N#CN=C1N(Cc2cccc(CO)c2)[C@H](Cc2ccccc2)[C@H](O)[C@@H](O)[C@@H](Cc2ccccc2)N1Cc1cccc(CO)c1 | 590 nM | 1.7 nM |
| N#CN=C1N(Cc2ccccc2)[C@H](Cc2ccccc2)[C@H](O)[C@@H](O)[C@@H](Cc2ccccc2)N1Cc1ccccc1 | 3800 nM | 20 nM |
| O=C1N(CC2CCCCC2)[C@H](Cc2ccccc2)[C@H](O)[C@@H](O)[C@@H](Cc2ccccc2)N1CC1CCCCC1 | 96000 nM |  |
| N#CN=C1N(Cc2ccc(OCc3ccccc3)cc2)[C@H](Cc2ccccc2)[C@H](O)[C@@H](O)[C@@H](Cc2ccccc2)N1Cc1ccc(OCc2ccccc2)cc1 | 67300 nM | 900 nM |
| N#CN=C1N(Cc2ccc3ccccc3c2)[C@H](Cc2ccccc2)[C@H](O)[C@@H](O)[C@@H](Cc2ccccc2)N1Cc1ccc2ccccc2c1 | > 79000 nM | 22 nM |
| O=C1N(Cc2ccc3ccccc3c2)[C@H](Cc2ccccc2)[C@H](O)[C@@H](O)[C@@H](Cc2ccccc2)N1Cc1ccc2ccccc2c1 | 3900 nM | 0.31 nM |
| O=C1N[C@H](Cc2ccccc2)[C@H](O)[C@@H](O)[C@@H](Cc2ccccc2)N1 |  | 267 nM |
| CC(C)=CCN1C(=NC#N)N(CC=C(C)C)[C@H](Cc2ccccc2)[C@H](O)[C@@H](O)[C@H]1Cc1ccccc1 | 4700 nM | 30 nM |
| O=C1N(Cc2cccc(OCc3ccccc3)c2)[C@H](Cc2ccccc2)[C@H](O)[C@@H](O)[C@@H](Cc2ccccc2)N1Cc1cccc(OCc2ccccc2)c1 | > 70000 nM | 340 nM |
| CCCN1C(=NC#N)N(CCC)[C@H](Cc2ccccc2)[C@H](O)[C@@H](O)[C@H]1Cc1ccccc1 | 7400 nM | 14 nM |
| O=C1N(Cc2ccc(O)cc2)[C@H](Cc2ccccc2)[C@H](O)[C@@H](O)[C@@H](Cc2ccccc2)N1Cc1ccc(O)cc1 | 32 nM |  |
| N#CN=C1N(Cc2ccc([N+](=O)[O-])cc2)[C@H](Cc2ccccc2)[C@H](O)[C@@H](O)[C@@H](Cc2ccccc2)N1Cc1ccc([N+](=O)[O-])cc1 | 19300 nM | 67 nM |
| N#Cc1ccc(CN2C(=O)N(Cc3ccc(C#N)cc3)[C@H](Cc3ccccc3)[C@H](O)[C@@H](O)[C@H]2Cc2ccccc2)cc1 | 5800 nM | 52 nM |
| N#CN=C1N(CC2CC2)[C@H](Cc2ccccc2)[C@H](O)[C@@H](O)[C@@H](Cc2ccccc2)N1CC1CC1 | 5000 nM | 22 nM |
| N#CN=C1N(CC2CCC2)[C@H](Cc2ccccc2)[C@H](O)[C@@H](O)[C@@H](Cc2ccccc2)N1CC1CCC1 | 840 nM | 2 nM |
| O=C1N(Cc2ccc([N+](=O)[O-])cc2)[C@H](Cc2ccccc2)[C@H](O)[C@@H](O)[C@@H](Cc2ccccc2)N1Cc1ccc([N+](=O)[O-])cc1 | 8400 nM | 32 nM |
| O=C1N(Cc2ccc(CO)cc2)[C@H](Cc2ccccc2)[C@H](O)[C@@H](O)[C@@H](Cc2ccccc2)N1Cc1ccc(CO)cc1 [DMP-323] | 57 nM |  |
| Nc1cccc(CN2C(=O)N(Cc3cccc(N)c3)[C@H](Cc3ccccc3)[C@H](O)[C@@H](O)[C@H]2Cc2ccccc2)c1 [MOZENAVIR] | 130 nM | 0.28 nM |
